This is an account of results in BindingDB's records for doi:10.1016/j.bmc.2016.04.060 (Chugai Pharmaceutical, 2016).

Molecules are shown by their SMILES.

The assay has as its target Phosphatidylinositol 3-kinase regulatory subunit alpha/4,5-bisphosphate 3-kinase catalytic subunit alpha isoform (Homo sapiens, UniProt P27986+P42336). Put plainly: Inhibition of human PI3K p110alpha/p85alpha expressed in baculovirus preincubated for 20 mins followed by addition of phosphorylate phosphatidylinositol-4,5-bisphosphate as substrate and ATP measured after 15 mins by AlphaScreen competition assay. In short, it runs like this:
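Purified baculovirus-expressed human p110/p85α preincubated with compound 20 min at room temperature. Then 4 µM PI(4,5)P2 and 10 µM ATP (5 mM Hepes pH 7.5, 2.5 mM MgCl2) added for 15 min at 37 °C. PIP3 product detected by AlphaScreen competition using GST-GRP1, biotin-PIP3 and anti-GST acceptor/streptavidin donor beads, 1 h at room temperature.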
(Alpha assays give light when donor and acceptor beads are brought close together.)

Chain of Phosphatidylinositol 3-kinase regulatory subunit alpha/4,5-bisphosphate 3-kinase catalytic subunit alpha isoform (P27986 whole entry, canonical isoform): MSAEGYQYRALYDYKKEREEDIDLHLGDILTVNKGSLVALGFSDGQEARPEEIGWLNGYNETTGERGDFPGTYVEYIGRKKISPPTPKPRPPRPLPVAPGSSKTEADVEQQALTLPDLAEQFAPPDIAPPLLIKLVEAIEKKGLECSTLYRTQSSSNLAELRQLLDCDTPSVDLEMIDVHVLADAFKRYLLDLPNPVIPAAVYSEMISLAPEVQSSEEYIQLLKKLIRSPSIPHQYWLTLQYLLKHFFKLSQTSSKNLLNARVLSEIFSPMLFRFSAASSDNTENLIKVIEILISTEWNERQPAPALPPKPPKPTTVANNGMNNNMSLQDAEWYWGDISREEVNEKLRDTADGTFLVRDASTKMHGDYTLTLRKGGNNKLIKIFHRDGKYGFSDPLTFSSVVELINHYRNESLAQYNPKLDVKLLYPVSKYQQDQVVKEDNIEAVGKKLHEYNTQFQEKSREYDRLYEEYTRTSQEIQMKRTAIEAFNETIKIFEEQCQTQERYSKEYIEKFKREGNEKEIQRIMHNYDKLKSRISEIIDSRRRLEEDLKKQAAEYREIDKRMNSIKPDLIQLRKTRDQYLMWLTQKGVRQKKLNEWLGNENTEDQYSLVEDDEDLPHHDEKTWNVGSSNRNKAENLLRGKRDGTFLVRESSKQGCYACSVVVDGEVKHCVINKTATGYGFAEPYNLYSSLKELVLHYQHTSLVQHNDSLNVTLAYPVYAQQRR
Chain of Phosphatidylinositol 3-kinase regulatory subunit alpha/4,5-bisphosphate 3-kinase catalytic subunit alpha isoform (P42336 whole entry, canonical isoform): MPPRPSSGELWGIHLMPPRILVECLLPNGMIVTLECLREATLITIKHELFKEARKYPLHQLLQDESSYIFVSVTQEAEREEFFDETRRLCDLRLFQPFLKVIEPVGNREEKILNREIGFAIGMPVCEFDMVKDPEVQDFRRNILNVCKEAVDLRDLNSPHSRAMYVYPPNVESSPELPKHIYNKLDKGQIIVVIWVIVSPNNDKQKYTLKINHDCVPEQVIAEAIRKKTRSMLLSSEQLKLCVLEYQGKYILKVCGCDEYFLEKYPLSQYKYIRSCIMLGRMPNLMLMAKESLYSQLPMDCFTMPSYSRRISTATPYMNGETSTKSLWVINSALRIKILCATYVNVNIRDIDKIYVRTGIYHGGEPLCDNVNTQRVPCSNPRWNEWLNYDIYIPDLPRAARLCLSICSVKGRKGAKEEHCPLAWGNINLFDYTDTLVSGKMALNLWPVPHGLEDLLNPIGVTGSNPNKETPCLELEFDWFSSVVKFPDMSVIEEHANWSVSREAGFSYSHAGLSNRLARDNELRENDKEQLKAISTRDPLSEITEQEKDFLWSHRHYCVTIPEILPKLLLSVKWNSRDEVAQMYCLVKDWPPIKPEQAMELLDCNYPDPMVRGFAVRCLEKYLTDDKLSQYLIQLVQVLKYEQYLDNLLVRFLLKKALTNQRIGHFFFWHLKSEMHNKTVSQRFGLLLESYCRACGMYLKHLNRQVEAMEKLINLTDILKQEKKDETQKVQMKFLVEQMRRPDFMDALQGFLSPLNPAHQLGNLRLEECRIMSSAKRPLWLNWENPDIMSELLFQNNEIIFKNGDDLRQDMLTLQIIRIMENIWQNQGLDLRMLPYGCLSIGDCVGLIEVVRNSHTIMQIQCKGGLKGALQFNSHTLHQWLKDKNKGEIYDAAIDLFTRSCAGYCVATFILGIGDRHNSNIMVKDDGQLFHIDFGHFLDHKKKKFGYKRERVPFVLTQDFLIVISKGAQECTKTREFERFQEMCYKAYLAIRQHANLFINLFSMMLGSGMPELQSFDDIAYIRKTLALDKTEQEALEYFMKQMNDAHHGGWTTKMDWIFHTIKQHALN

For the compound `CCN1CCN(c2cc(F)c(NC(=O)N3CCc4c(-c5cnc(N)nc5)nc(N5CCOCC5)nc43)c(F)c2)CC1`, the concentration for half-maximal inhibition (IC50) (as a rule, the concentration that gives 50% inhibition) was determined as 22 nM.
In the case of `CCN1CCN(c2ccc(NC(=O)N3CCc4c(-c5cnc(N)nc5)nc(N5CCOCC5)nc43)c(C)c2)CC1` it was 10 nM.
